{
  "source": "ChEMBL document CHEMBL1671657",
  "about": "“MurF inhibitors with antibacterial activity: effect on muropeptide levels” (Antimicrob Agents Chemother, 2009)",
  "key": {"[1]": {"test_system": "Escherichia coli", "experiment": "Inhibition of LPS-deficient Escherichia coli OC2530 MurF harboring pASK plasmid assessed as UDP-MurNAc-pentapeptide product level at 2 times MIC by HPLC (Rvb =880 +/- 17 mAU)", "summary_of_the_method": "(§1)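 Compound added at 2× MIC from 500× stock (DMSO control). After 30 min, muropeptides extracted and quantified by HPLC peak area (mAU); representative of two independent experiments.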"}, "[2]": {"test_system": "Escherichia coli", "experiment": "Inhibition of LPS-deficient Escherichia coli OC2530 MurF assessed as UDP-MurNAc-tripeptide substrate level at 2 times MIC by HPLC (reference value: 1 mAU)"}, "[3]": {"test_system": "Escherichia coli", "experiment": "Antimicrobial activity against LPS-deffective Escherichia coli OC2530 by broth microdilution method", "type": "functional", "summary_of_the_method": "(§2)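 MICs by CLSI broth microdilution. Where polymyxin B nonapeptide was included, it was present at 2 μg/ml alongside the test compound.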"}, "[4]": {"test_system": "Escherichia coli", "experiment": "Antimicrobial activity against Escherichia coli OC9040 by broth microdilution method", "type": "functional", "summary_of_the_method": "as §2"}, "[5]": {"test_system": "Escherichia coli", "experiment": "Antimicrobial activity against LPS-deffective Escherichia coli OC2530 at MIC after 30 mins relative to control", "type": "functional, organism-based"}, "[6]": {"test_system": "Escherichia coli", "experiment": "Inhibition of LPS-deficient Escherichia coli OC2530 MurF harboring pMurF plasmid assessed as UDP-MurNAc-pentapeptide product level at 2 times MIC by HPLC (reference value: 2674 +/- 696 mAU)", "summary_of_the_method": "as §1"}, "[7]": {"test_system": "Escherichia coli", "experiment": "Antimicrobial activity against LPS-deffective Escherichia coli OC2530 assessed as growth inhibition at MIC by light microscopy", "type": "functional, organism-based"}, "[8]": {"test_system": "Escherichia coli", "experiment": "Antimicrobial activity against LPS-deffective Escherichia coli OC2530 at 0.5 times MIC after 30 mins relative to control", "type": "functional, organism-based"}, "[9]": {"test_system": "Staphylococcus aureus", "experiment": "Antimicrobial activity against Staphylococcus aureus ATCC 29213 by broth microdilution method in presence of polymyxin B nonapeptide", "type": "functional", "summary_of_the_method": "as §2"}, "[10]": {"test_system": "Escherichia coli", "experiment": "Antimicrobial activity against LPS-deffective Escherichia coli OC2530 at =< MIC after 3 hrs relative to untreated control", "type": "functional, organism-based"}, "[11]": {"test_system": "Escherichia coli", "experiment": "Antimicrobial activity against Escherichia coli OC9040 by broth microdilution method in presence of polymyxin B nonapeptide", "type": "functional", "summary_of_the_method": "as §2"}, "[12]": {"test_system": "Escherichia coli", "experiment": "Inhibition of LPS-deficient Escherichia coli OC2530 MurF assessed as UDP-MurNAc-tripeptide substrate level at 4 times MIC by HPLC (reference value: 1 mAU)"}, "[13]": {"test_system": "Staphylococcus aureus", "experiment": "Antimicrobial activity against methicillin-resistant Staphylococcus aureus OC2878 by broth microdilution method in presence of polymyxin B nonapeptide", "type": "functional", "summary_of_the_method": "(§3)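 CLSI broth microdilution MIC run in the presence of polymyxin B nonapeptide (PMBN) at 2 μg/ml as a permeabilizer.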"}, "[14]": {"test_system": "Escherichia coli", "experiment": "Antimicrobial activity against Escherichia coli ATCC 25922 by broth microdilution method in presence of polymyxin B nonapeptide", "type": "functional", "summary_of_the_method": "as §2"}, "[15]": {"test_system": "Enterococcus faecium", "experiment": "Antimicrobial activity against Enterococcus faecium OC3312 by broth microdilution method", "type": "functional", "summary_of_the_method": "as §2"}, "[16]": {"test_system": "Escherichia coli", "experiment": "Inhibition of LPS-deficient Escherichia coli OC2530 MurF assessed as UDP-MurNAc-tripeptide substrate level at MIC by HPLC (reference value: 1 fold of control)"}, "[17]": {"test_system": "Escherichia coli", "experiment": "Inhibition of LPS-deficient Escherichia coli OC2530 MurF assessed as UDP-MurNAc-pentapeptide product level at MIC by HPLC (reference value: 1 fold of control)"}, "[18]": {"test_system": "Escherichia coli", "experiment": "Antimicrobial activity against Escherichia coli OC2605 by broth microdilution method in presence of polymyxin B nonapeptide", "type": "functional", "summary_of_the_method": "as §2"}, "[19]": {"test_system": "Staphylococcus aureus", "experiment": "Antimicrobial activity against methicillin-resistant Staphylococcus aureus OC3726 by broth microdilution method in presence of polymyxin B nonapeptide", "type": "functional", "summary_of_the_method": "as §3"}, "[20]": {"test_system": "Escherichia coli", "experiment": "Antimicrobial activity against LPS-deffective Escherichia coli OC2530 at MIC after 3 hrs relative to untreated control", "type": "functional"}, "[21]": {"test_system": "Escherichia coli", "experiment": "Antimicrobial activity against LPS-deffective Escherichia coli OC2530 harboring pASK plasmid by broth microdilution method in presence of chloramphenicol", "type": "functional", "summary_of_the_method": "(§4)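 CLSI broth microdilution MIC for OC2530 carrying plasmid (empty pASK or pMurF). Medium contained chloramphenicol 3 μg/ml to keep the plasmid and AHT 100 ng/ml to induce MurF expression.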"}, "[22]": {"test_system": "Escherichia coli", "experiment": "Inhibition of LPS-deficient Escherichia coli OC2530 MurF assessed as UDP-MurNAc-pentapeptide product level at 4 times MIC by HPLC (reference value: 1 mAU)"}, "[23]": {"test_system": "Staphylococcus aureus", "experiment": "Antimicrobial activity against Staphylococcus aureus OC4172 by broth microdilution method", "type": "functional", "summary_of_the_method": "as §2"}, "[24]": {"test_system": "Escherichia coli", "experiment": "Antimicrobial activity against LPS-deffective Escherichia coli OC2530 assessed as cell aggregation at 0.5 times MIC by light microscopy relative to untreated control", "type": "functional, organism-based", "summary_of_the_method": "(§5)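 Cells were fixed on a glass slide under a coverslip and viewed by light microscopy at ×100/×1.25 oil immersion. Representative images were taken.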"}, "[25]": {"test_system": "Staphylococcus aureus", "experiment": "Antimicrobial activity against methicillin-resistant Staphylococcus aureus OC3726 by broth microdilution method", "type": "functional", "summary_of_the_method": "(§6)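 CLSI broth microdilution MIC; strains from the sponsor's in-house collection.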"}, "[26]": {"test_system": "Escherichia coli", "experiment": "Antimicrobial activity against LPS-deffective Escherichia coli OC2530 harboring pMurF plasmid by broth microdilution method in presence of chloramphenicol", "type": "functional", "summary_of_the_method": "as §4"}, "[27]": {"test_system": "Escherichia coli", "experiment": "Inhibition of LPS-deficient Escherichia coli OC2530 MurF assessed as UDP-MurNAc-pentapeptide product level at 0.5 times MIC by HPLC (reference value: 1 mAU)"}, "[28]": {"test_system": "Escherichia coli", "experiment": "Inhibition of LPS-deficient Escherichia coli OC2530 MurF harboring pMurF plasmid assessed as UDP-MurNAc-tripeptide substrate level at 2 times MIC by HPLC (reference value: 220 +/- 65 mAU)", "summary_of_the_method": "as §1"}, "[29]": {"test_system": "Escherichia coli", "experiment": "Bactericidal activity against LPS-deffective Escherichia coli OC2530 assessed as log reduction in bacterial count at 2 times MIC after 3 hrs relative to control", "type": "functional"}, "[30]": {"test_system": "Enterococcus faecalis", "experiment": "Antimicrobial activity against Enterococcus faecalis ATCC 29212 by broth microdilution method", "type": "functional", "summary_of_the_method": "as §2"}, "[31]": {"test_system": "Escherichia coli", "experiment": "Antimicrobial activity against LPS-deffective Escherichia coli OC2530 assessed as log reduction in bacterial count at 2 times MIC after 30 mins relative to control", "type": "functional"}, "[32]": {"experiment": "Inhibition of Escherichia coli MurF"}, "[33]": {"test_system": "Enterococcus faecium", "experiment": "Antimicrobial activity against Enterococcus faecium OC3312 by broth microdilution method in presence of polymyxin B nonapeptide", "type": "functional", "summary_of_the_method": "as §2"}, "[34]": {"test_system": "Staphylococcus aureus", "experiment": "Antimicrobial activity against methicillin-resistant Staphylococcus aureus OC2878 by broth microdilution method", "type": "functional", "summary_of_the_method": "as §6"}, "[35]": {"test_system": "Escherichia coli", "experiment": "Antimicrobial activity against Escherichia coli ATCC 25922 by broth microdilution method", "type": "functional", "summary_of_the_method": "as §2"}, "[36]": {"test_system": "Escherichia coli", "experiment": "Inhibition of LPS-deficient Escherichia coli OC2530 MurF harboring pASK plasmid assessed as UDP-MurNAc-tripeptide substrate level at 2 times MIC by HPLC (reference value: 63 +/- 4 mAU)", "summary_of_the_method": "as §1"}, "[37]": {"test_system": "Escherichia coli", "experiment": "Antimicrobial activity against LPS-deffective Escherichia coli OC2530 at 0.5 times MIC after 4 hrs by light microscopy relative to control", "type": "functional, organism-based", "summary_of_the_method": "as §5"}, "[38]": {"test_system": "Staphylococcus aureus", "experiment": "Antimicrobial activity against Staphylococcus aureus OC4172 by broth microdilution method in presence of polymyxin B nonapeptide", "type": "functional", "summary_of_the_method": "as §2"}, "[39]": {"test_system": "Escherichia coli", "experiment": "Antimicrobial activity against Escherichia coli OC2605 by broth microdilution method", "type": "functional", "summary_of_the_method": "as §6"}},
  "note": "Calls of active or inactive are those of the source. The calls are words filed in the database; no cut-off is given here.",
  "data": [
    {"smiles": "COc1ccc2nc(OC)c([C@@H](c3ccccc3)[C@](O)(CCN(C)C)c3ccccc3)cc2c1", "values": [
      {"measurement": "Activity", "setting": "[1]", "value": 213, "unit": "mAU"},
      {"measurement": "Activity (fold of control)", "setting": "[2]", "value": 89},
      {"measurement": "MIC", "setting": "[3]", "value": 8, "unit": "µg/mL"},
      {"measurement": "MIC", "setting": "[4]", "value": "> 32", "unit": "µg/mL"},
      {"measurement": "Activity", "setting": "[5]", "value": "Active"},
      {"measurement": "Activity", "setting": "[6]", "value": 351, "unit": "mAU"},
      {"measurement": "Activity", "setting": "[7]", "value": "Active"},
      {"measurement": "Activity", "setting": "[8]", "value": "Active"},
      {"measurement": "MIC", "setting": "[9]", "value": "> 32", "unit": "µg/mL"},
      {"measurement": "Activity", "setting": "[10]", "value": "inactive"},
      {"measurement": "MIC", "setting": "[11]", "value": 8, "unit": "µg/mL"},
      {"measurement": "Activity (fold of control)", "setting": "[12]", "value": 63},
      {"measurement": "MIC", "setting": "[13]", "value": "> 32", "unit": "µg/mL"},
      {"measurement": "MIC", "setting": "[14]", "value": 8, "unit": "µg/mL"},
      {"measurement": "MIC", "setting": "[15]", "value": "> 32", "unit": "µg/mL"},
      {"measurement": "Activity (fold of control)", "setting": "[16]", "value": 27},
      {"measurement": "Activity (fold of control)", "setting": "[17]", "value": 1.48},
      {"measurement": "MIC", "setting": "[18]", "value": 4, "unit": "µg/mL"},
      {"measurement": "MIC", "setting": "[19]", "value": "> 32", "unit": "µg/mL"},
      {"measurement": "fold change (FC)", "setting": "[20]", "value": 0.3},
      {"measurement": "MIC", "setting": "[21]", "value": 16, "unit": "µg/mL"},
      {"measurement": "Activity (fold of control)", "setting": "[22]", "value": 0.15},
      {"measurement": "MIC", "setting": "[23]", "value": "> 32", "unit": "µg/mL"},
      {"measurement": "Activity", "setting": "[24]", "value": "Active"},
      {"measurement": "MIC", "setting": "[25]", "value": "> 32", "unit": "µg/mL"},
      {"measurement": "MIC", "setting": "[26]", "value": 16, "unit": "µg/mL"},
      {"measurement": "Activity (fold of control)", "setting": "[27]", "value": 1.62},
      {"measurement": "Activity", "setting": "[28]", "value": 933, "unit": "mAU"},
      {"measurement": "FC", "setting": "[29]", "value": 5},
      {"measurement": "MIC", "setting": "[30]", "value": "> 32", "unit": "µg/mL"},
      {"measurement": "FC", "setting": "[31]", "value": 1},
      {"measurement": "IC50", "setting": "[32]", "value": 24, "unit": "µM"},
      {"measurement": "MIC", "setting": "[33]", "value": "> 32", "unit": "µg/mL"},
      {"measurement": "MIC", "setting": "[34]", "value": "> 32", "unit": "µg/mL"},
      {"measurement": "MIC", "setting": "[35]", "value": "> 32", "unit": "µg/mL"},
      {"measurement": "Activity", "setting": "[36]", "value": 1200, "unit": "mAU"},
      {"measurement": "Activity", "setting": "[37]", "value": "Active"},
      {"measurement": "MIC", "setting": "[38]", "value": "> 32", "unit": "µg/mL"},
      {"measurement": "MIC", "setting": "[39]", "value": "> 32", "unit": "µg/mL"}
    ]}
  ]
}
